# Shown are actives, neighbours in structure and some others; about 6% of the full set was active somewhere.
# Ecoli tolC – growth inhibitors of E. coli tolC mutant, primary screen, strain BW25113 ΔtolC::kan, 384-well. OD615. growth inhibition, % at 10 µM (by protocol). 2.2% of 65,000 active. AID 573, 2007;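 active = growth inhibition at or above a cutoff equal to the mean over every tested compound plus 3 SD, cut at about 60% in these data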;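 also: growth measured after 20 h incubation at 37 °C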
#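 Material: E. coli BW25113 ΔtolC::kan, tolC deletion mutant strain. Measure: percent growth inhibition. Schedule: 37 °C, 20 h exposure. Doses: single-point testing at 10 µM. Signal: A615 absorbance measurement. Buffer or medium: kanamycin-containing LB broth (50 µg/mL).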
# EphB4 ephrin blk – EphB4-ephrin-B2 interaction antagonists, primary screen, biochemical, TNYL-RAW peptide probe, fluorescence polarization | Ephrin type-B receptor 4 (Homo sapiens), P54760 | EphB4 LBD / TNYL-RAW-Alexa532 peptide | inhibition, % at 7 µM | 0.15% of 97,000 active;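 active = inhibition above the screen-wide mean inhibition plus 3 SD, cut at about 15% in these data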;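 also: 0% = DMSO wells and 100% = excess unlabeled TNYL-RAW peptide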
# Target sequence (P54760 whole entry, looked up, the tested form may be a part): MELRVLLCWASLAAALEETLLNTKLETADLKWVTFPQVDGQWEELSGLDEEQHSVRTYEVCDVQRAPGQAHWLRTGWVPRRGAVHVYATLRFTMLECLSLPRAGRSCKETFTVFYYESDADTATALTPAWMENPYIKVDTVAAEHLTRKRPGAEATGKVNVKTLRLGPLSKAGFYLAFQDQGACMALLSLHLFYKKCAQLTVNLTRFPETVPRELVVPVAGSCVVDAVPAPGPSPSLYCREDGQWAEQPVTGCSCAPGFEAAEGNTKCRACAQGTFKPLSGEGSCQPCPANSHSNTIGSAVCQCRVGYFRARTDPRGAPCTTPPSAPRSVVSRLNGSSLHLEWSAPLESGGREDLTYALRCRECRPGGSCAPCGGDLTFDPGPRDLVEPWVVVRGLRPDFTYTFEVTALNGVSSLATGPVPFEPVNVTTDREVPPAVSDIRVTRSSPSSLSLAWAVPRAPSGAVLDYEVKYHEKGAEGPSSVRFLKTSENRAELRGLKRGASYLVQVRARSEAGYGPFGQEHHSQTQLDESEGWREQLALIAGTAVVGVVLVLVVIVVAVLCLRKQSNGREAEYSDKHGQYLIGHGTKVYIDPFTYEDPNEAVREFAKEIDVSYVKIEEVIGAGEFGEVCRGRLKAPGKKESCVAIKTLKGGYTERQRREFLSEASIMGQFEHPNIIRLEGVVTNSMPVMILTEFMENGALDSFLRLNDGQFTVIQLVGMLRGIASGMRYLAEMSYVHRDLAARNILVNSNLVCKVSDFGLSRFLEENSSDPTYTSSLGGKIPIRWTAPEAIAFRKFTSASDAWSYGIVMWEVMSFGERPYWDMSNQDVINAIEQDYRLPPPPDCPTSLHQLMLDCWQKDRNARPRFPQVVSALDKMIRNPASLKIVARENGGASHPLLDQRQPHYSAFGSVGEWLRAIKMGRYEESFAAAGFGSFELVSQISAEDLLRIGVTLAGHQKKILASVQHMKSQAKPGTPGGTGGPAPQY
# PostGolgi yeast – phenotypic screen on post-Golgi transport, primary screen; 0.9% of 98,000 active; inhibition, % at 10 µM; post-Golgi transport phenotypic cell assay;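 also: yeast cells grown in 1536-well plates; yeast grown about 18 h at 30C before absorbance read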
# E coli WT exp – growth inhibitors of wild-type E. coli, primary screen, strain BW25113, expanded library, OD600; growth inhibition, % at 100 µM; AID 710, 2007; 0.15% of 98,000 active; OD600 absorbance;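 active = growth inhibition above about 50% at one test dose, limit read from the data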;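 also: growth measured after 20 h incubation at 37 °C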
# PostGolgi ctrl – growth inhibition of yeast control strain, primary screen, counter-screen for post-Golgi transport modulator project. efflux-deficient yeast background strain, growth absorbance A615, 16 h. inhibition, % at 10 µM. 5% of 98,000 active
# * = called active by the depositor; · = no result shown. Rule as the data show it, unless noted: active = inhibition above about 30%; inactive = the rest.
SMILES,Ecoli tolC,EphB4 ephrin blk,PostGolgi yeast,E coli WT exp,PostGolgi ctrl
Cn1c(SCC(=O)c2ccc3c(c2)OCCO3)nnc1C1CC1,·,-8,·,·,·
COc1ccc(N2CCN(c3nc(NCCO)nc(N4CCOCC4)n3)CC2)cc1,3,3,-4,5,31*
CCCn1c2c(c(O)c(C(=O)Nc3ccc(C)cn3)c1=O)CCCC2,-4,1,·,·,·
Cc1ccccc1Cc1c(C)nc2c(C(=O)NCc3ccco3)cnn2c1C,31,2,-14,-4,42*
O=C(Nc1nncs1)C1COc2ccccc2O1 (centres undefined),-3,5,-4,-12,6
COc1cc(-c2nc(Cc3ccccc3Cl)no2)cc(OC)c1OC,67*,4,-4,-1,14
Nc1n[nH]c2c1C1(CCCCC1)Cc1ccccc1-2,44,·,2,16,42*
COc1ccccc1NC(=O)NCCN1C(=O)C2C3C=CC(C3)C2C1=O (centres undefined),-7,-9,-7,-9,42*
Cc1cc2c3c(c1)C1(SCC(=O)N1c1ccc(F)cc1)C(=O)N3C(C)(C)CC2C (centres undefined),·,0,11,5,33*
c1ccc(Cn2c(-c3cccs3)nc3nc4ccccc4nc32)cc1,-4,-6,3,-6,21
C=CCNC(=O)c1c2c(nc3ccccc13)-c1ccccc1CC2,·,-5,2,-6,-2
Cc1nc2c(Br)cc(Br)cc2cc1O,·,7,3,14,37*
CCCCn1c(-c2cccs2)nc2nc3ccccc3nc21,·,1,-12,-4,31*
Cc1ccc(C)c2[nH]c(=O)c(CN(CC3CCCO3)S(=O)(=O)c3ccc4c(c3)OCCO4)cc12 (centres undefined),60*,-4,14,-1,3
COc1cc2c(cc1NC(=O)CN(C)Cc1nc3ccccc3c(=O)[nH]1)oc1ccccc12,1,·,-6,-1,59*
O=c1ccc(Oc2nc(N3CCOCC3)nc(N3CCOCC3)n2)n[nH]1,·,-6,2,6,4
O=C(Nc1nc2ccccc2n1CCOc1ccc(Cl)cc1)c1ccco1,77*,4,7,1,49*
CCC(C)Sc1nc2c(c(=O)[nH]c(=O)n2C)n1Cc1ccc(Cl)cc1 (centres undefined),20,·,6,-5,46*
CC1CCN(S(=O)(=O)c2ccc(NC(=O)Cc3ccccc3)cc2)CC1,·,3,-6,-11,39*
c1ccc2c(c1)oc1c(Nc3ccc(CN4CCOCC4)cc3)ncnc12,20,2,56*,5,20
CCOC(=O)N1CCN(CC(O)COCCC23CC4CC(CC(C4)C2)C3)CC1 (centres undefined),·,-2,4,9,31*
CC1CCCN(c2nc3c(c(=O)[nH]c(=O)n3C)n2Cc2ccccc2Cl)C1 (centres undefined),23,-2,2,4,34*
CCc1nnc(NC(=O)CN2CCN(c3nc(-c4ccccc4)cs3)CC2)s1,32,-2,11,-6,42*
CCC(C(=O)NCc1ccccc1OC)n1nc(C)n2c(cc3occc32)c1=O (centres undefined),·,1,-5,8,4
C=C(C)COc1ccc(-c2n[nH]c(C)c2Oc2ccccc2OC)c(O)c1,88*,-2,0,9,17
SMILES,Ecoli tolC,EphB4 ephrin blk,PostGolgi yeast,E coli WT exp,PostGolgi ctrl
CC1SC(=NC(=O)C(C)N2C(=O)c3ccccc3C2=O)NC1=O (centres undefined),·,-5,·,·,·
CC1(C)CC(=O)C2=C(C1)Oc1ncn(Cc3ccco3)c(=N)c1C2c1ccccc1 (centres undefined),46,1,2,4,34*
COc1cc(NC(=O)CN2C(=O)c3ccccc3S2(=O)=O)c(OC)cc1Cl,12,3,11,-1,1
CCN(c1ccccc1)S(=O)(=O)c1ccc(N)c(OC)c1,·,-1,-13,-10,2
CC(C)OC(=O)c1nnn(-c2nonc2N)c1CN1CCc2ccccc2C1,-5,2,1,-5,47*
CN=C1SC(CC(=O)Nc2cc(Cl)ccc2Cl)C(=O)N1C (centres undefined),-5,-1,3,5,-3
Cc1ccc(-c2csc(N3CCC(NS(=O)(=O)c4ccc5c(c4)OCCO5)CC3)n2)cc1,13,2,-2,-11,28
CC(=O)c1cccc(NC(=S)NC(=O)CC(C)(C)C)c1,·,3,5,3,10
COc1ccc(OC)c2c1sc(=NC(=O)C(C)(C)C)n2C,-6,5,-8,-4,19

# High-throughput results: PubChem BioAssay, several laboratories
